Measurements as given in ChEMBL document CHEMBL1138656, “Design, synthesis, and evaluation of sugar amino acid based inhibitors of protein prenyl transferases PFT and PGGT-1” (J Med Chem, 2004).

Experiments:
[1] = target: Protein farnesyltransferase (Homo sapiens, UniProt P49354+P49356); test: Inhibition of [3H]FPP incorporation by Protein Farnesyltransferase; format: protein-complex assay
Method in brief: (§1)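 Cell-free prenyltransferase assay measuring inhibition of enzyme-catalysed incorporation of tritiated prenyl donor: [3H]FPP for PFT, the corresponding tritiated geranylgeranyl donor for PGGT-1. The buffer was Tris, pH 7.4, with dithiothreitol, which removes the cysteine S-tert-butyl group. Each determination used five compound concentrations. The IC50 came from a fitted concentration–inhibition curve and is the mean of three determinations.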

[2] = target: Geranylgeranyl transferase type I (Homo sapiens, UniProt P49354+P53609); test: Inhibition of [3H]GGPP incorporation by Protein Geranylgeranyl transferase type I; format: protein-complex assay; method in brief: as §1

CC[C@H](C)[C@H](NC(=O)[C@@H](NC(=O)[C@@H](N)CS)C(C)C)C(=O)N[C@@H](CCSC)C(=O)O
IC50 [1]: 0.42 µM

CSCC[C@H](NC(=O)[C@H]1O[C@@H](CNC(=O)[C@@H](N)CSSC(C)(C)C)CC[C@@H]1OCc1ccccc1)C(=O)O
IC50 [2]: > 1000 µM
IC50 [1]: 0.25 µM

CSCC[C@H](NC(=O)[C@H]1O[C@H](CNC(=O)[C@@H](N)CSSC(C)(C)C)CC[C@@H]1OCc1ccccc1)C(=O)O
IC50 [2]: 48 µM
IC50 [1]: 42 µM

CC(C)C[C@H](NC(=O)[C@H]1O[C@@H](CNC(=O)[C@@H](N)CSSC(C)(C)C)CC[C@@H]1OCc1ccccc1)C(=O)O
IC50 [2]: 14 µM
IC50 [1]: 57 µM

C[S+]([O-])CC[C@H](NC(=O)[C@H]1O[C@H](CNC(=O)[C@@H](N)CSSC(C)(C)C)CC[C@@H]1OCc1ccccc1)C(=O)O (some centres undefined)
IC50 [2]: 521 µM
IC50 [1]: 91 µM

C=C(N[C@@H](CCSC)C(=O)O)[C@H]1O[C@H](CNC(=O)[C@@H](N)CSSC(C)(C)C)CC[C@@H]1OCc1ccccc1
IC50 [2]: 311 µM
IC50 [1]: ~1000 µM

C=C(N[C@@H](CCSC)C(=O)O)[C@H]1O[C@@H](CNC(=O)[C@@H](N)CSSC(C)(C)C)CC[C@@H]1OCc1ccccc1
IC50 [2]: 500 µM
IC50 [1]: > 1000 µM

C[S+]([O-])CC[C@H](NC(=O)[C@H]1O[C@@H](CNC(=O)[C@@H](N)CSSC(C)(C)C)CC[C@@H]1OCc1ccccc1)C(=O)O (some centres undefined)
IC50 [2]: > 1000 µM
IC50 [1]: 2.2 µM

CC(C)C[C@H](NC(=O)[C@H]1O[C@H](CNC(=O)[C@@H](N)CSSC(C)(C)C)CC[C@@H]1OCc1ccccc1)C(=O)O
IC50 [2]: 206 µM
IC50 [1]: 321 µM

C=C(N[C@@H](CC(C)C)C(=O)O)[C@H]1O[C@@H](CNC(=O)[C@@H](N)CSSC(C)(C)C)CCC1O (some centres undefined)
IC50 [2]: 261 µM
IC50 [1]: > 1000 µM
